Experimental data reported in ChEMBL document CHEMBL3352149, “Promiscuity and selectivity in covalent enzyme inhibition: a systematic study of electrophilic fragments” (J Med Chem, 2014).
Activity calls are given as the source filed them. The rule behind the calls is not given here.

How the values were obtained:
[1] = tested on: Escherichia coli; experiment: Inhibition of Escherichia coli MetAP at 25 uM after 20 mins by HPLC analysis
Procedure, shortened: (§1)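 Endpoint assay. Enzyme (50 nM) was preincubated with 25 μM compound for 20 min at 37 °C in 50 mM Tris pH 7.5, 100 mM NaCl, 100 μM CoCl2, 0.075% BSA. MGMM substrate (400 μM) was then added for 15 min (human MetAP-1) or 20 min (E. coli MetAP). Reactions were stopped with TFA. GMM product was quantified by RP-HPLC, UV 214 nm. Triplicate.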

[2] = target: Methionine aminopeptidase 1 (Homo sapiens) (UniProt P53582); experiment: Inhibition of human MetAP at 25 uM after 20 mins by HPLC analysis; procedure, shortened: as §1
[3] = tested on: Escherichia coli; experiment: Inhibition of wild-type Escherichia coli MurA compound preincubated for 10 mins before substrate addition at 25 uM measured after 15 mins by LC-MS method
[4] = tested on: Escherichia coli; experiment: Inhibition of wild-type Escherichia coli MurB compound preincubated for 10 mins before substrate addition at 25 uM measured after 15 mins by LC-MS method
Procedure, shortened: (§2)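 E. coli wild-type enzyme (4 nM) was preincubated with 25 μM compound for 10 min at 37 °C. Enzymatically generated nucleotide-sugar substrate (~200 μM) plus ATP (~200 μM), or NADPH 200 μM for MurB, was added for 10 min. Reactions were started with amino-acid cosubstrate (MurC–F) or EP-UNAG (MurB), run 15 min at 37 °C, and quenched with formic acid. Product was measured by negative-ESI LC-MS EIC peak area. MgCl2: MurC 10, MurD/E 2, MurF 5 mM; MurB had 5 mM KCl. All in 50 mM NH4HCO3, 0.07% BSA, 1% DMSO; triplicate.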

[5] = tested on: Escherichia coli; experiment: Inhibition of wild-type Escherichia coli MurC compound preincubated for 10 mins before substrate addition at 25 uM measured after 15 mins by LC-MS method; procedure, shortened: as §2
[6] = tested on: Escherichia coli; experiment: Inhibition of wild-type Escherichia coli MurD compound preincubated for 10 mins before substrate addition at 25 uM measured after 15 mins by LC-MS method; procedure, shortened: as §2
[7] = tested on: Escherichia coli; experiment: Inhibition of wild-type Escherichia coli MurE compound preincubated for 10 mins before substrate addition at 25 uM measured after 15 mins by LC-MS method; procedure, shortened: as §2
[8] = tested on: Escherichia coli; experiment: Inhibition of wild-type Escherichia coli MurF compound preincubated for 10 mins before substrate addition at 25 uM measured after 15 mins by LC-MS method; procedure, shortened: as §2
[9] = GSH reactivity of the compound assessed as adducts formation by RP-HPLC analysis
Procedure, shortened: (§3)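 Fresh aqueous glutathione (10 mM solution) was added to 50 mM Tris-maleate buffer, pH 7.5. The reaction was started with compound from 10 mM DMSO stock (final 250 μM). Mixtures were followed by reversed-phase HPLC on an ODS column with a gradient to 100% B; rate constants are given in l·mol⁻¹·s⁻¹.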

[10] = tested on: Escherichia coli; experiment: Induction of covalent MurB enzyme adduct formation preincubated with UNAG substrate for 10 mins compound treated at 300 uM after 1 hr by ESI-MS analysis
[11] = target: Genome polyprotein (dengue virus type 2) (UniProt P12823); experiment: Inhibition of Dengue virus serotype 2 NS2B-NS3 protease at 50 uM
[12] = target: Genome polyprotein (West Nile virus) (UniProt P06935); experiment: Inhibition of West Nile virus NS2B-NS3 protease at 50 uM
Sequence of Genome polyprotein (West Nile virus) (P06935 whole entry): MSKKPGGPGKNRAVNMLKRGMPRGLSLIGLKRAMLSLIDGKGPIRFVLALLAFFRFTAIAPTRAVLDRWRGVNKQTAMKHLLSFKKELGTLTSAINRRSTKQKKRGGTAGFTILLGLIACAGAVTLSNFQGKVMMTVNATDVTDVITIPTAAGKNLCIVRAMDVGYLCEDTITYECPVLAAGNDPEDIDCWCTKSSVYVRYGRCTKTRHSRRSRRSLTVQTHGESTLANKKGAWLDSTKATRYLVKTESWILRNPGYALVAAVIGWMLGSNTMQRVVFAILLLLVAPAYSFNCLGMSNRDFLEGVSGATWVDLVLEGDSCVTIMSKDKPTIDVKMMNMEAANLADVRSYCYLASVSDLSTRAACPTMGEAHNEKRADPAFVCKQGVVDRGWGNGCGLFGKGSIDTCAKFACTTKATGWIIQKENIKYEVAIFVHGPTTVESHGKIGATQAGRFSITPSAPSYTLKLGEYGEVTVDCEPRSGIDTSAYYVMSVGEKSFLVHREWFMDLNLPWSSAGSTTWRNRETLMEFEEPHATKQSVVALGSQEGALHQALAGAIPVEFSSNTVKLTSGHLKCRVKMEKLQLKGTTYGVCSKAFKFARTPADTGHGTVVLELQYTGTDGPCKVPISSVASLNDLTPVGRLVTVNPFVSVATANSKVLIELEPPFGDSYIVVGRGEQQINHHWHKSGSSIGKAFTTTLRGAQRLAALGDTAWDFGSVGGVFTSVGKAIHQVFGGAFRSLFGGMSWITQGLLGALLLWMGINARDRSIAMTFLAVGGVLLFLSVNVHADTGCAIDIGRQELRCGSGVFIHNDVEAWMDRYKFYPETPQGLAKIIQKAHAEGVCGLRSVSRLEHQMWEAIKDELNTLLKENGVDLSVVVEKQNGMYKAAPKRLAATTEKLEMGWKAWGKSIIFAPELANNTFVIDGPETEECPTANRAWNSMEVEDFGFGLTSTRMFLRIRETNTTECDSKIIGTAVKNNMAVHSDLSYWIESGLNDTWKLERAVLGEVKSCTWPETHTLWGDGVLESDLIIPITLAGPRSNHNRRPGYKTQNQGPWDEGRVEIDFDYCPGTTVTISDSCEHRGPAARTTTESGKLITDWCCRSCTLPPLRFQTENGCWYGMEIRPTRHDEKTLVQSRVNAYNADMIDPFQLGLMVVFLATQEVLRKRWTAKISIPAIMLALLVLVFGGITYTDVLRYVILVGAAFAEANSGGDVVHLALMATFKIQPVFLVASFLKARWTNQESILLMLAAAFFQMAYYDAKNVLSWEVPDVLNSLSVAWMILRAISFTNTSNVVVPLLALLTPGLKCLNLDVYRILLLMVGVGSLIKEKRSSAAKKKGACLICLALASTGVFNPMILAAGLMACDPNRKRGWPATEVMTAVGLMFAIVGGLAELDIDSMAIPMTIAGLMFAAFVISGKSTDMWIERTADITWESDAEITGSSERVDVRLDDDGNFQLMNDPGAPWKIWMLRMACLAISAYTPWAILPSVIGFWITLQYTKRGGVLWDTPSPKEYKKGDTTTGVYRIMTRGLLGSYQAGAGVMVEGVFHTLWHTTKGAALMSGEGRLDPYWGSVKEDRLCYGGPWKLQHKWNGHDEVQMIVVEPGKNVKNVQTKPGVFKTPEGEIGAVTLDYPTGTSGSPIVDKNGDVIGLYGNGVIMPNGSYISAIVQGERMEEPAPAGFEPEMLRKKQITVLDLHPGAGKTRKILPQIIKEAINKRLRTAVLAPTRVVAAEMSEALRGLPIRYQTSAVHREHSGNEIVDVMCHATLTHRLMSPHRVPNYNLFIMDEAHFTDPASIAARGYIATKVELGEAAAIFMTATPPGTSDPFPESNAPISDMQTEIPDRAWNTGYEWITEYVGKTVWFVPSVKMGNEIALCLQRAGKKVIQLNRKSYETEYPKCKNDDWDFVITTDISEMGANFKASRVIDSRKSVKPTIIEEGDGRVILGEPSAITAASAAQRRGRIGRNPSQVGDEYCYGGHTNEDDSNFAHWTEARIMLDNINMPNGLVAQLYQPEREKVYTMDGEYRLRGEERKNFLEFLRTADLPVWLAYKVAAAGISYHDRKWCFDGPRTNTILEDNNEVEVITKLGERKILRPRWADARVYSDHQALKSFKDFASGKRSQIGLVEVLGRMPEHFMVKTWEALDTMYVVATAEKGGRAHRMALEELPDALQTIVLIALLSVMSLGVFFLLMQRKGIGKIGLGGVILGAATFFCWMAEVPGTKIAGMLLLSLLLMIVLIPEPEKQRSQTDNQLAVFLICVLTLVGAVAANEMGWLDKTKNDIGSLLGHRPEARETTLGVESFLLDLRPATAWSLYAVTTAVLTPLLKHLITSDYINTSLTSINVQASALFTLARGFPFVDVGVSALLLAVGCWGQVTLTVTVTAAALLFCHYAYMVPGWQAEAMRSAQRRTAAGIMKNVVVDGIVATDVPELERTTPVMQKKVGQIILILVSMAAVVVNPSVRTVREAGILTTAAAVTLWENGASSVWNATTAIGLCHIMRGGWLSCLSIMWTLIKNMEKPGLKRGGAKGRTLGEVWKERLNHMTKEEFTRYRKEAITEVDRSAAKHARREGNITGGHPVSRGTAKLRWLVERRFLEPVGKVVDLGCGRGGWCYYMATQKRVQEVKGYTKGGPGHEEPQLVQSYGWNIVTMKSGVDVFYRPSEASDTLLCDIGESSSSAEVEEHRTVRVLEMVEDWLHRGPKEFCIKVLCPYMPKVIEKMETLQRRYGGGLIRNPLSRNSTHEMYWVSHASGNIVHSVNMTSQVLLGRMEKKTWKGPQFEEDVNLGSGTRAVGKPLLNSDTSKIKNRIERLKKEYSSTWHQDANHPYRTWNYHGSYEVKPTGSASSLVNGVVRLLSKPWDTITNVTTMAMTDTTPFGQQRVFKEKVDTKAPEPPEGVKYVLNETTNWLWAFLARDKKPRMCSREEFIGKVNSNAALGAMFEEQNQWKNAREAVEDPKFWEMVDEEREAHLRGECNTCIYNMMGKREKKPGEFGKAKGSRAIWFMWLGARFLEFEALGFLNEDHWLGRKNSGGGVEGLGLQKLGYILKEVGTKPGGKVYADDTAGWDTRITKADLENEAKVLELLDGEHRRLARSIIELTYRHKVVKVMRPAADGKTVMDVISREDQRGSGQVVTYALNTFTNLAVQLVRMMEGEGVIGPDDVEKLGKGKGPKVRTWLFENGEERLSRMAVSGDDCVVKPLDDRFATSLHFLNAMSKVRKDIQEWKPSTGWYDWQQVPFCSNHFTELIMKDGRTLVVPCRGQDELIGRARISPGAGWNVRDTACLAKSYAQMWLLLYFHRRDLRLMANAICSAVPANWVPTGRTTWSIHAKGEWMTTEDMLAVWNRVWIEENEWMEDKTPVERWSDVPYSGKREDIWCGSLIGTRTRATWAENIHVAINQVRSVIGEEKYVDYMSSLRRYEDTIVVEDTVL

[13] = target: Prothrombin (Bos taurus) (UniProt P00735); experiment: Inhibition of Bovine thrombin using Boc-Val-Pro-Arg-AMC as substrate compound preincubated at 25 uM for 15 mins by fluorescence assay
Procedure, shortened: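 Bovine thrombin (final 10 nM) was preincubated 15 min with 25 μM compound in 50 mM Tris-HCl pH 7.5, 150 mM NaCl, 0.05% Tween 20. The reaction was started with Boc-Val-Pro-Arg-AMC (50 μM final). Fluorescence (ex 355/em 460 nm) was monitored continuously for 10 min; activity taken as slope (RFU/s). Triplicate.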

[14] = tested on: Escherichia coli; experiment: Induction of covalent MurE enzyme adduct formation preincubated with UNAG substrate for 10 mins compound treated at 300 uM after 1 hr by ESI-MS analysis
[15] = tested on: Escherichia coli; experiment: Induction of covalent MetAP enzyme adduct formation at 300 uM after 1 hr by ESI-MS analysis
Procedure, shortened: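 E. coli MetAP (25 μM) was incubated with 300 μM compound for 60 min at 37 °C in 50 mM NH4HCO3, pH 7.9, with 200 μM CoCl2. Untreated enzyme served as control. Samples were spin-desalted on Sephadex G-25 and analysed by flow-injection ESI-MS in positive mode (isocratic water/acetonitrile 95/5 with 0.1% formic acid), looking for covalent adducts.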

[16] = tested on: HeLa; experiment: Cytotoxicity against human HeLa cells assessed as reduction in cell viability after 24 hrs by CellTiter-Blue assay; format: cell-based
Procedure, shortened: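 HeLa cells seeded in triplicate at 5×10^3 cells/well and grown 24 h at 37 °C/5% CO2. Compounds at varying concentrations were added as a 2x stock in phenol-red-free DMEM with FBS, penicillin/streptomycin, sodium pyruvate and L-glutamine, then left 24 h. Medium was replaced with CellTiter-Blue medium for 3 h. A570/A610 was read after background subtraction, as % of untreated controls; EC50 derived.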

[17] = GSH reactivity of the compound assessed as half life by RP-HPLC analysis
[18] = tested on: Escherichia coli; experiment: Induction of covalent MurA enzyme adduct formation preincubated with UNAG substrate for 10 mins compound treated at 300 uM after 1 hr by ESI-MS analysis
Procedure, shortened: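 E. coli MurA (25 μM) preincubated with UNAG 300 μM for 10 min at 37 °C, then test compound added at 300 μM. Incubation ran 60 min at 37 °C in 50 mM NH₄HCO₃, pH 7.9. Samples were spin-desalted on Sephadex G-25, then analysed by flow-injection positive-mode ESI-MS for enzyme adducts. Untreated enzyme served as control.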

[19] = GSH reactivity of the compound assessed as adducts formation meaured over 3 hrs by RP-HPLC analysis; procedure, shortened: as §3

In the case of `O=C(Nc1ccc(F)cc1)n1ccnc1`, the inhibition [1] is reported as under 15%, the inhibition [2] is reported as under 15% and the inhibition [3] is reported as 28%. It also gave an inhibition [4] of under 15%, an inhibition [5] of under 15% and an inhibition [6] of under 15%. For the same compound, the inhibition [7] was under 15%, the inhibition [8] was under 15% and the Activity [9] was under 0.1 L/mol/s. The Activity [10] was under 0.1 L/mol/s, the inhibition [11] was under 15% and the inhibition [12] was under 15%. It also gave an inhibition [13] of under 15%.

In the case of `O=C(Nc1ccc([N+](=O)[O-])cc1)C1CC(Br)=NO1` (stereo unspecified), the inhibition [1] is reported as 28%, the inhibition [2] is reported as under 15% and the inhibition [3] is reported as under 15%. The inhibition [4] was under 15%, the inhibition [5] was under 15% and the inhibition [6] was under 15%. It also gave an inhibition [7] of 44%, an inhibition [8] of under 15% and an Activity [9] of under 0.1 L/mol/s. It also gave an Activity [10] of under 0.1 L/mol/s, an Activity [14] of under 0.1 L/mol/s and an Activity [15] of under 0.1 L/mol/s. The EC50 [16] was 73.4 µM, the T1/2 [17] was over 200 h and the inhibition [11] was under 15%. The inhibition [12] was under 15% and the inhibition [13] was under 15%.

Compound `C=CC(=O)Nc1ccccc1` has an inhibition [1] of under 15%, an inhibition [2] of under 15% and an inhibition [3] of under 15%. It also gave an inhibition [4] of under 15%, an inhibition [5] of under 15% and an inhibition [6] of under 15%. The inhibition [7] was under 15%, the inhibition [8] was under 15% and the Activity [9] was under 0.1 L/mol/s. The Activity [18] was “inactive”, the Activity [14] was under 0.1 L/mol/s and the Activity [15] was under 0.1 L/mol/s. The EC50 [16] was over 100 µM, the Activity [19] was under 5% and the inhibition [11] was under 15%. For the same compound, the inhibition [12] was under 15% and the inhibition [13] was under 15%.

`O=C(Nc1ccccc1)C1CC(Br)=NO1` (stereo unspecified) showed an inhibition [1] of under 15%, an inhibition [2] of under 15% and an inhibition [3] of under 15%. The inhibition [4] was under 15%, the inhibition [5] was under 15% and the inhibition [6] was under 15%. The inhibition [7] was under 15%, the inhibition [8] was under 15% and the Activity [9] was under 0.1 L/mol/s. For the same compound, the Activity [18] was “inactive”, the Activity [14] was under 0.1 L/mol/s and the Activity [15] was under 0.1 L/mol/s. For the same compound, the EC50 [16] was over 100 µM, the T1/2 [17] was over 200 h and the inhibition [11] was under 15%. For the same compound, the inhibition [12] was under 15% and the inhibition [13] was under 15%.

For `O=C(CCl)Nc1ccccc1`, the inhibition [1] was under 15%, the inhibition [2] was under 15% and the inhibition [3] was under 15%. For the same compound, the inhibition [4] was under 15%, the inhibition [5] was under 15% and the inhibition [6] was under 15%. It also gave an inhibition [7] of under 15%, an inhibition [8] of under 15% and an Activity [9] of under 0.1 L/mol/s. For the same compound, the Activity [18] was “inactive”, the Activity [14] was under 0.1 L/mol/s and the Activity [15] was under 0.1 L/mol/s. The EC50 [16] was 20.9 µM, the inhibition [11] was under 15% and the inhibition [12] was under 15%. The inhibition [13] was under 15%.

`O=C(Nc1ccccc1)n1ccnc1` [IMIDAZOLE-1-CARBOXYLIC ACID PHENYLAMIDE] gave an inhibition [1] of under 15%, an inhibition [2] of under 15% and an inhibition [3] of under 15%. It also gave an inhibition [4] of under 15%, an inhibition [5] of under 15% and an inhibition [6] of under 15%. The inhibition [7] was under 15%, the inhibition [8] was under 15% and the Activity [9] was under 0.1 L/mol/s. For the same compound, the Activity [18] was “inactive”, the Activity [14] was under 0.1 L/mol/s and the Activity [15] was under 0.1 L/mol/s. It also gave an EC50 [16] of over 100 µM, an inhibition [11] of under 15% and an inhibition [12] of under 15%. For the same compound, the inhibition [13] was under 15%.
